Data set [1] in a line: Selectivity ratio of IC50 for porcine brain CK1-delta/epsilon to IC50 for wild type recombinant Toxoplasma gondii CDPK1.
Data set [2] is described as follows: Selectivity ratio of IC50 for porcine brain GSK-3 alpha/beta to IC50 for wild type recombinant Toxoplasma gondii CDPK1.
For data set [3], the target named is Cyclin-dependent kinase 5/CDK5 activator 1 (Homo sapiens, UniProt Q00535). Nature of the data set: Inhibition of human recombinant CDK5/P25 expressed in Escherichia coli using histone H1 substrate after 30 mins by scintillation and luminescence counting method in presence of [gamma-33P]ATP.
The nature of data set [4]: Inhibition of wild type recombinant Toxoplasma gondii CDPK1 using syntide-2 substrate after 30 mins by Kinase-Glo luminescent assay. In general terms: In Kinase-Glo more light means more ATP remaining.
Data set [5] is described as follows: Selectivity ratio of IC50 for human recombinant CDK5/P25 expressed in Escherichia coli to IC50 for wild type recombinant Toxoplasma gondii CDPK1. Format: cell-free.
A short description of data set [6]: Selectivity ratio of IC50 for full length human GST-tagged RIPK3 expressed in Spodoptera frugiperda Sf9 cells to IC50 for wild type recombinant Toxoplasma gondii CDPK1.
Data set [7] can be described thus: Selectivity ratio of IC50 for human recombinant haspin kinase domain expressed in Escherichia coli BL21-KRX to IC50 for wild type recombinant Toxoplasma gondii CDPK1. Format: cell-free.
Data set [8] deals with Glycogen synthase kinase-3 (Sus scrofa, UniProt B2LUN4+I6LNT8). Briefly: Inhibition of porcine brain GSK-3 alpha/beta using GS-1 substrate after 30 mins by scintillation and luminescence counting method in the presence of [gamma-33P]ATP.
The subject of the next data set is Toxoplasma gondii. Nature of the data set: Antiparasitic activity against Toxoplasma gondii RH tachyzoite expressing beta-galactosidase assessed as inhibition of tachyzoite invasion into human foreskin fibroblast host cells after 96 hrs by colorimetric microtitre assay. It counts as functional, organism-based. Summed up:
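Invasion of HFF host cells by a recombinant T. gondii strain carrying bacterial β-galactosidase was judged indirectly from parasite growth inhibition in a colorimetric microtiter format.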

The nature of data set [9]: Inhibition of porcine brain CK1-delta/epsilon using CKS peptide substrate after 30 mins by scintillation and luminescence counting method in presence of [gamma-33P]ATP. On the set-up: species or system Sus scrofa.
Data set [10] concerns the target T1, Serine/threonine-protein kinase haspin (Homo sapiens, UniProt Q8TF76).
T1 sequence (Q8TF76 whole entry): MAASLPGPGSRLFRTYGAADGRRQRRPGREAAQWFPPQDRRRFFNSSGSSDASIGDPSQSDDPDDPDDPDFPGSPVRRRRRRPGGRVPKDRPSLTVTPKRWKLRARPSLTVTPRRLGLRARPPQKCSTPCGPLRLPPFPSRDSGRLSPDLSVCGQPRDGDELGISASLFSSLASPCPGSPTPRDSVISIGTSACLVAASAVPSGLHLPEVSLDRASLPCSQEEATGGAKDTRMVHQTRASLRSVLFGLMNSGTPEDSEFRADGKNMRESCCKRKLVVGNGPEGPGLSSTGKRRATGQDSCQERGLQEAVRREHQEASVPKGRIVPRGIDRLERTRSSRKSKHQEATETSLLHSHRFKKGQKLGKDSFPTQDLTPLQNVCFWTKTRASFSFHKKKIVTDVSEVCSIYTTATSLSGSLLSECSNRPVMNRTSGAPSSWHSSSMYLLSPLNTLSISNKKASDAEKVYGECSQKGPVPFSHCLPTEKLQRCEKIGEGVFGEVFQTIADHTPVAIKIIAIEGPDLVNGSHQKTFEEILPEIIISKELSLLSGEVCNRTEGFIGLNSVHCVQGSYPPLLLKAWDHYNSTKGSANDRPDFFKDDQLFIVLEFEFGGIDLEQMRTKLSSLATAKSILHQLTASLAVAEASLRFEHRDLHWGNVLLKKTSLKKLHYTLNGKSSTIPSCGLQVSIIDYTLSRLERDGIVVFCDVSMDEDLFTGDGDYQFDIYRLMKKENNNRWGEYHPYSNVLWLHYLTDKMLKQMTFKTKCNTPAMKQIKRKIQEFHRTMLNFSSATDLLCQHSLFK
Briefly: Inhibition of human recombinant haspin kinase domain expressed in Escherichia coli BL21-KRX using histone H3 (1 to 21) peptide substrate after 30 mins by scintillation and luminescence counting method in the presence of [gamma-33P]ATP.

Data set [11] in a line: Cytotoxicity against HFF assessed as cell proliferation after 96 hrs by alamar blue reduction assay. It counts as cell-based. The conditions noted are these: human, HFF cells. Summed up: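 Non-specific toxicity to HFF host cells was measured by Alamar Blue reduction as a quantitative read-out of cell proliferation, with the CC50 derived.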
For orientation: Resazurin is reduced to fluorescent resorufin, in cell work by metabolically active cells.

Data set [12] addresses Receptor-interacting serine/threonine-protein kinase 3 (Homo sapiens, UniProt Q9Y572). Briefly: Inhibition of full length human GST-tagged RIPK3 expressed in Spodoptera frugiperda Sf9 cells after 30 mins by scintillation and luminescence counting method in the presence of [gamma-33P]ATP.

The structures appear in SMILES notation. pEC50, pIC50: −log10 of the molar value. Some results are limits rather than exact numbers.

Sequence of Cyclin-dependent kinase 5/CDK5 activator 1 (Q00535 whole entry): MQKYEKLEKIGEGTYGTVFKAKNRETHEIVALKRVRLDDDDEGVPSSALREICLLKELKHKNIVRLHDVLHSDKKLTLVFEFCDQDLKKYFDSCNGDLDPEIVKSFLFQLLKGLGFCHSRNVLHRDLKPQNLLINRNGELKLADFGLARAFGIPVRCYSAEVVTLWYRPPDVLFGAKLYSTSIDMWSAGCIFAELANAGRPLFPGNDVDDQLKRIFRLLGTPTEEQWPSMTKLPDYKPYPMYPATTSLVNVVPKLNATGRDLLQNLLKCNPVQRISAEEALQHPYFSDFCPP
Sequence of Cyclin-dependent kinase 5/CDK5 activator 1 (Q15078 whole entry, further chain): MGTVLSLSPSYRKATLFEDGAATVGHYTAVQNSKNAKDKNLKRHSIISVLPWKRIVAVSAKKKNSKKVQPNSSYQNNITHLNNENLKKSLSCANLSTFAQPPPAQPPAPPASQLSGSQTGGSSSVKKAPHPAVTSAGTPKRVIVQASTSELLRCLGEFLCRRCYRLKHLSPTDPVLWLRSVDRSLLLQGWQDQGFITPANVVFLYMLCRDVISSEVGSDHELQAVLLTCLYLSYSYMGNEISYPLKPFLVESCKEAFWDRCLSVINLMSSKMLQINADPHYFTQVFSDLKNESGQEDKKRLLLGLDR
Sequence of Receptor-interacting serine/threonine-protein kinase 3 (Q9Y572 whole entry): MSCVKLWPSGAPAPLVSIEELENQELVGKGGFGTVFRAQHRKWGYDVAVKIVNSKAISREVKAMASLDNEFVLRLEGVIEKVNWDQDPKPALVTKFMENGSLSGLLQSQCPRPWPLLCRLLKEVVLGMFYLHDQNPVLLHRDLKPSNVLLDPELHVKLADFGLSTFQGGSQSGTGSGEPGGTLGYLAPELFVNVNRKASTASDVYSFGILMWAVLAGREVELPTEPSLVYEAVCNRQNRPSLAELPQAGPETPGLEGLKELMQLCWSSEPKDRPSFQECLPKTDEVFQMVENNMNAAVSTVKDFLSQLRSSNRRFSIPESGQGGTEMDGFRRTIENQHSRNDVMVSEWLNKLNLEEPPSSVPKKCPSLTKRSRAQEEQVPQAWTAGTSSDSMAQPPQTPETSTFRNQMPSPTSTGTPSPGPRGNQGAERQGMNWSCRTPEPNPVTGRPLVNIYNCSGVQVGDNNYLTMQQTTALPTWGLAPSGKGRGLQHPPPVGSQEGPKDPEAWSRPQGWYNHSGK

On to `CN1CCN(c2ccc3nc(-c4cccc5ccccc45)c(-c4ccncc4)n3n2)CC1`, for which the Ratio IC50 in [1] is 25; in [2], above 1000; in data set [5] it was above 1000; in [6], above 100; in data set [7], above 1000. Moreover, the negative-log IC50 (pIC50) in data set [3] was below 5.00; in data set [4], 8.10; in [9], 6.29; in data set [10], below 5.00; in data set [12] it was 6.06. In addition, in [8], the half-inhibitory concentration (IC50) is above 10 µM. Besides, in the data set with Toxoplasma gondii, the pEC50 was 7.15. Moreover, in data set [11], the 50% cytotoxic concentration (CC50) at 96 h came to 21.3 µM.
`CN1CCN(c2ccc3nc(-c4cccc5c4OCO5)c(-c4ccncc4)n3n2)CC1`: the Ratio IC50 in data set [1] is 25; in data set [2], above 380; in data set [5], above 380; in data set [6], above 100; in data set [7], above 380. Also, the pIC50 in [3] was below 5.00; in data set [4] it was 7.85; in data set [9], 6.43; in data set [10], below 5.00; in [12], 5.60. Moreover, the IC50 in data set [8] was determined as 5.4 µM. Also, the pEC50 with Toxoplasma gondii is 7.00. Besides, in [11], the cytotoxic concentration (CC50) at 96 h was 42.5 µM.

By pIC50 is commonly meant the negative decadic logarithm of the IC50, by convention in mol/L. As a reminder, the IC50 is the concentration at which inhibition is half-maximal. What is called pEC50 is −log10 of the EC50, conventionally taken in molar units. Broadly, the CC50 is the concentration that lowers cell viability or growth by half.

The values are drawn from ChEMBL document CHEMBL3734718, “Development of new highly potent imidazo[1,2-b]pyridazines targeting Toxoplasma gondii calcium-dependent protein kinase 1” (Eur J Med Chem, 2015).
